Assay results: ChEMBL document CHEMBL4808210, “Mapping Chromone-3-Phenylcarboxamide Pharmacophore: Quid Est Veritas?” (J Med Chem, 2021)
Each block holds one molecule with its values, some of them ahead of it. Activity calls are given as the source filed them. The rule behind the calls is not given here.

Experiments:
[1] = Solubility of the compound in phosphate buffer at > 10 uM; type: physicochemical
[2] = target: T1, Amine oxidase [flavin-containing] B (Homo sapiens, UniProt P27338); assay: (§1) Inhibition of recombinant human MAO-B expressed in baculovirus infected BTI-TN- 5B1-4 insect cells using kynuramine as substrate preincubated for 10 mins in presence of substrate followed by enzyme addition and measured every minute for 30 mins by spectrophotometry analysis; type: cell-based
T1 sequence (P27338 whole entry): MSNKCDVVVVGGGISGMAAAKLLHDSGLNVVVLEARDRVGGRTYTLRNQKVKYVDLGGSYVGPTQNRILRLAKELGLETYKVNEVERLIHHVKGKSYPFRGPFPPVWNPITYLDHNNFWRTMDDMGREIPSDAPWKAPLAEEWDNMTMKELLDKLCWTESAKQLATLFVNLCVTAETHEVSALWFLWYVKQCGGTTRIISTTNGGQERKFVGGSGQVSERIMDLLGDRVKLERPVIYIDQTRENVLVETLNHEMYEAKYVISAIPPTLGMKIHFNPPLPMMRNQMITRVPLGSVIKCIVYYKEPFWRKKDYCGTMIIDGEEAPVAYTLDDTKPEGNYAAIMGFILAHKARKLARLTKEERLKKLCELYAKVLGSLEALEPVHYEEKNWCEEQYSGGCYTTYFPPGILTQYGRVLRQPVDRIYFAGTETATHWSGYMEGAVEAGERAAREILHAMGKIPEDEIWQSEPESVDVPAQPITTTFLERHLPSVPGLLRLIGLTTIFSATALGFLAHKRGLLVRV

MAO-A = target: T2, MAO-A (Homo sapiens, UniProt P21397); assay: as §1, with “MAO-A” for “MAO-B”, “cells at 10 uM” for “cells”, “analysis relative to control” for “analysis”; conditions: probe kynuramine, time 40 min
T2 sequence (P21397 whole entry): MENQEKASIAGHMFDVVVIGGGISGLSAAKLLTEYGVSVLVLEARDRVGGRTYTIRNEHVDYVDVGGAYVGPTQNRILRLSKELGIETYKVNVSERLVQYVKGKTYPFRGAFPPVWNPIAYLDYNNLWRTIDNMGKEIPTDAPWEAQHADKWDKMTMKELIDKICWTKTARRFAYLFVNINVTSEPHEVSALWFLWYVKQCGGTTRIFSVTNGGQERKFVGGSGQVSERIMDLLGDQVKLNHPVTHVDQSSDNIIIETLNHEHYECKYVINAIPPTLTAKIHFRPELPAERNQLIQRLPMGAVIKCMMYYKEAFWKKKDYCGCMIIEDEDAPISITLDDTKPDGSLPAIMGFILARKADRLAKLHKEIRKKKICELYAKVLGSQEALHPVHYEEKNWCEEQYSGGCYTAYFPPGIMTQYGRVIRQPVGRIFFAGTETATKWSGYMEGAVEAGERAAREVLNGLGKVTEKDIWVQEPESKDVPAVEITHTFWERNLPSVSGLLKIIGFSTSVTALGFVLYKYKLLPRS
In short: (§2)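 Recombinant hMAO-A and hMAO-B were assayed with kynuramine as substrate. Percent inhibition was taken at 10 μM, the highest concentration tested. Where the hMAO-A IC₅₀ was not reached, it was taken as 10 μM.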

Homo sapiens = species on record: Homo sapiens; assay: Selectivity index, ratio of IC50 for recombinant human MAO-A expressed in baculovirus infected BTI-TN- 5B1-4 insect cells to IC50 for recombinant human MAO-B expressed in baculovirus infected BTI-TN- 5B1-4 insect cells using kynuramine as substrate preincubated for 10 mins in presence of substrate followed by enzyme addition and measured every minute for 30 mins by spectrophotometry analysis; in short: as §2
SH-SY5Y [3] = assay: Cytotoxicity against human SH-SY5Y cells assessed as effect on NR uptake at 1 to 10 uM measured after 24 hrs by neutral red uptake assay; type: cell-based; conditions: dose 1-10 µM
In short: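 Differentiated SH-SY5Y cells were exposed to compounds at 1 and 10 μM for 24 h. Lysosomal activity was read as neutral red dye uptake and compared with untreated cells. Mean ± SEM of at least three independent experiments run in triplicate.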

Caco-2 [4] = assay: Cytotoxicity against human Caco-2 cells assessed as effect on cell viability at 1 to 10 uM measured after 24 hrs by MTT assay; type: cell-based; conditions: caco-2, 24 h, dose 1-10 µM
In short: (§3)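 Caco-2 cells, and SH-SY5Y cells first differentiated toward a dopaminergic-like phenotype, were treated for 24 h with compounds at 1 and 10 μM. Metabolic activity was read as MTT reduction to formazan, relative to untreated cells. Mean ± SEM of at least three independent experiments, each in triplicate.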

[5] = target: T3, Amine oxidase [flavin-containing] A (Homo sapiens, UniProt P21397); assay: Inhibition of recombinant human MAO-A expressed in baculovirus infected BTI-TN- 5B1-4 insect cells using kynuramine as substrate preincubated for 10 mins in presence of substrate followed by enzyme addition and measured every minute for 30 mins by spectrophotometry analysis; in short: as §2
T3 sequence (P21397 whole entry): T2 sequence (P21397 whole entry)

Caco-2 [6] = assay: Cytotoxicity against human Caco-2 cells assessed as reduction in cell viability at 10 uM measured after 24 hrs by MTT assay relative to control; type: cell-based; conditions: caco-2, 24 h; in short: as §3
[7] = target: T1, Amine oxidase [flavin-containing] B; assay: as §1, with “cells at 10 uM” for “cells”, “analysis relative to control” for “analysis”; conditions: BTI-TN-5B1-4, human, 0.5 h, time 40 min; in short: as §2
HUVEC [8] = assay: Cytotoxicity against HUVEC cells at 10 uM incubated for 24 to 48 hrs by Celltiter-Glo assay relative to control; type: cell-based; conditions: human, time 24-48 hrs
In short: (§4)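 Cells (HEK-293, HUVEC, MCF-7) exposed to test compounds at 10 μM for 24 h; cytotoxicity read in triplicate with a luminescence kit measuring intracellular ATP levels.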

HEK293 [9] = assay: Cytotoxicity against HEK293 cells at 10 uM incubated for 24 to 48 hrs by Celltiter-Glo assay relative to control; type: cell-based; conditions: human, hek293, 10 µM, time 24-48 hrs; in short: as §4
MCF7 [10] = assay: Cytotoxicity against human MCF7 cells at 10 uM incubated for 24 to 48 hrs by Celltiter-Glo assay relative to control; type: cell-based; conditions: mcf7, 10 µM, time 24-48 hrs; in short: as §4
HUVEC [11] = assay: Cytotoxicity against HUVEC cells incubated for 24 to 48 hrs by Celltiter-Glo assay; type: cell-based, Homo sapiens; conditions: Homo sapiens, HUVEC; read-out: IC50
HEK293 [12] = assay: Cytotoxicity against HEK293 cells incubated for 24 to 48 hrs by Celltiter-Glo assay; type: cell-based, Homo sapiens
MCF7 [13] = assay: Cytotoxicity against human MCF7 cells incubated for 24 to 48 hrs by Celltiter-Glo assay; type: cell-based
hERG = hERG (Homo sapiens, UniProt Q12809); assay: Inhibition of human ERG at 10 uM incubated for 2 hrs by fluorescence polarization assay relative to control
In short: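 hERG binding was measured by fluorescence polarization, using a homogenized membrane preparation containing hERG plus a fluorescent tracer. A drop in FP signal from tracer displacement was read as inhibition. Compounds were tested at 10 μM.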

[14] = target: ATP-dependent translocase ABCB1 (Homo sapiens, UniProt P08183); assay: Modulation of P-gp-mediated Rhodamine-123 efflux in human Caco-2 cells assessed as Rhodamine-123 accumulation at 10 uM pretreated for 30 mins in presence or absence of Zos followed by Rho-123 addition and measured after 90 mins by fluorescence spectroscopy; type: cell-based; conditions: caco-2, 2 h, time 120 min
In short: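 Caco-2 cells were exposed to compounds at 10 μM during incubation with the P-gp substrate rhodamine 123 (5 μM). Zosuquidar served as the specific P-gp inhibitor. Cellular rhodamine 123 was read by fluorescence spectroscopy. Mean ± SEM of at least three independent experiments in triplicate.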

SH-SY5Y [15] = assay: Protection against iron(III)-induced damage in human SH-SY5Y cells assessed as increase in lysosomal activity at 1 to 10 uM pretreated for 30 mins followed by iron(III) treatment at 1000 uM after 24 hrs by NR uptake assay; type: functional, cell-based; conditions: dose 1-10 µM, time 24.5 hrs
In short: (§5)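 Differentiated SH-SY5Y cells were pretreated with compounds at 1 or 10 μM for 30 min, then exposed to iron(III) at 1000 or 1500 μM for 24 h. Viability was read by neutral red uptake. Mean ± SD of three independent experiments, two-way ANOVA.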

SH-SY5Y [16] = assay: Protection against iron(III)-induced damage in human SH-SY5Y cells assessed as increase in lysosomal activity at 1 to 10 uM pretreated for 30 mins followed by iron(III) treatment at 1500 uM after 24 hrs by NR uptake assay; type: functional, cell-based; conditions: dose 1-10 µM, time 24.5 hrs; in short: as §5

Sequence of hERG (Q12809 whole entry): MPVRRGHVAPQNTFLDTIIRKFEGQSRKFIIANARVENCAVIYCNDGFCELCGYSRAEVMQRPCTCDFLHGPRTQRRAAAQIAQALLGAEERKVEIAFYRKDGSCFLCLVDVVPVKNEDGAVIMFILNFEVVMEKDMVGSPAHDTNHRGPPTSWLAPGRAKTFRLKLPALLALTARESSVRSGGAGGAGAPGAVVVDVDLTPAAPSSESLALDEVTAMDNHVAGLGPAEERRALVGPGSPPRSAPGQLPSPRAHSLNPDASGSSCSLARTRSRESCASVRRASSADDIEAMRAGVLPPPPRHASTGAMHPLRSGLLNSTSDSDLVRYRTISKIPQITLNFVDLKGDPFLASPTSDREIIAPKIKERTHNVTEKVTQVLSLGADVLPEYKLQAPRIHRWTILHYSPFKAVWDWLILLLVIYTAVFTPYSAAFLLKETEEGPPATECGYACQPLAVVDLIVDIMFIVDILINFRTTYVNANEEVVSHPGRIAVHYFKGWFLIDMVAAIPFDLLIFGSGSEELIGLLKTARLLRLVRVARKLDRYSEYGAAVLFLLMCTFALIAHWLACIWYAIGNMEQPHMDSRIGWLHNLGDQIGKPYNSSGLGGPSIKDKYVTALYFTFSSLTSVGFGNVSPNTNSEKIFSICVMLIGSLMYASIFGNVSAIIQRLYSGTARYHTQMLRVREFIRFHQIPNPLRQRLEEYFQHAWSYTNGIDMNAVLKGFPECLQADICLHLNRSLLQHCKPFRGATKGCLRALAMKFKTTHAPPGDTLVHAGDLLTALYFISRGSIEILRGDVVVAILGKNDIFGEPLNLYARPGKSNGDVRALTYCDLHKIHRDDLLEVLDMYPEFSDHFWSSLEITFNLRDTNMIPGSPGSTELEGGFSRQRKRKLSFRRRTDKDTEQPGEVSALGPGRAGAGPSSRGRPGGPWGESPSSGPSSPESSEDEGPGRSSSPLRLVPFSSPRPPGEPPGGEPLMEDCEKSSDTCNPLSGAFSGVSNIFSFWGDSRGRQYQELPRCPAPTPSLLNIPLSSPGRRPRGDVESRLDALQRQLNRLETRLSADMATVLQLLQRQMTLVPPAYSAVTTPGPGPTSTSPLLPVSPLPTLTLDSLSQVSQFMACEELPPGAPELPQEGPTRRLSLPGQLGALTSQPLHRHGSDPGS
Sequence of ATP-dependent translocase ABCB1 (P08183 whole entry): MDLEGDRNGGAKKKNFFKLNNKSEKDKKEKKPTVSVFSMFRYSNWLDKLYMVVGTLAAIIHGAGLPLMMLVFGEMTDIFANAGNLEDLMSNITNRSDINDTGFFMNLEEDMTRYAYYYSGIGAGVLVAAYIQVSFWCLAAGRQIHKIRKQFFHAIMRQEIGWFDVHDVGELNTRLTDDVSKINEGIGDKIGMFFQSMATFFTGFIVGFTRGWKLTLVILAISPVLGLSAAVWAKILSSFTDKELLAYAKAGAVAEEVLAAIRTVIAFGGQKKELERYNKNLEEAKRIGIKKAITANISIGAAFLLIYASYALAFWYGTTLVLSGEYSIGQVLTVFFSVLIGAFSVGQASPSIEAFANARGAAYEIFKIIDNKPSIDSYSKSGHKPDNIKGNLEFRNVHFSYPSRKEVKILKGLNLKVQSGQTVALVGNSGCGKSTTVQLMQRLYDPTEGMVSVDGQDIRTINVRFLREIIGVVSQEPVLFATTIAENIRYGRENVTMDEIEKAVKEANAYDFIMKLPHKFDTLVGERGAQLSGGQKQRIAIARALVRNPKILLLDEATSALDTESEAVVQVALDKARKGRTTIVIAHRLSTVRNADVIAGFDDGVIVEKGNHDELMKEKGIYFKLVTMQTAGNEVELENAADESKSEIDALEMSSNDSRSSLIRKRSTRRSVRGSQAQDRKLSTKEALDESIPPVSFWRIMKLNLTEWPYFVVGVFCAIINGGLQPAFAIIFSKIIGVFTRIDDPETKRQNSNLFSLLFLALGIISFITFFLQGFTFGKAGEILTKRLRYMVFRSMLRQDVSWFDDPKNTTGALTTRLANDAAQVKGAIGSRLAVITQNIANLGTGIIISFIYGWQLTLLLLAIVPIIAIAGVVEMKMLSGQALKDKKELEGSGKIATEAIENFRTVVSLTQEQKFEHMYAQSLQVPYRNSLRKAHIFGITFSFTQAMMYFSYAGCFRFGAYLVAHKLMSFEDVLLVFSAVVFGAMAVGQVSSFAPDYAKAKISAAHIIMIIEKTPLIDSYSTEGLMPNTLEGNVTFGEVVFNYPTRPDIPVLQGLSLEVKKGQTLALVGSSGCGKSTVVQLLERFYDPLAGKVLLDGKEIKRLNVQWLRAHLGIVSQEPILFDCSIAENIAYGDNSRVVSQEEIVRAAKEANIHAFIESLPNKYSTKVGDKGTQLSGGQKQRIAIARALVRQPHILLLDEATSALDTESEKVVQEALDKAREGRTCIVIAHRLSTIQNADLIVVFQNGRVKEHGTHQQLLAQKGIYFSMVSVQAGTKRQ

solubility [1]: Insoluble
SMILES: Cn1c(=O)c(C(=O)Nc2ccc(Cl)c(Cl)c2)cc2ccccc21

solubility [1]: Insoluble
SMILES: O=C(Nc1ccc(Cl)c(Cl)c1)c1cc2ccccc2[nH]c1=O

IC50 [2]: 78.8 nM | inhibition at 0.5 h, 10 µM (MAO-A): 16.4%
SMILES: O=C(Nc1ccc(Cl)c(Cl)c1)C1COc2ccccc2C1 (centres undefined)
Ratio IC50 (Homo sapiens): > 127 | Activity (SH-SY5Y [3]): Non-Toxic | Activity (Caco-2 [4]): Non-Toxic

solubility [1]: Insoluble
SMILES: Cn1c(=O)c(C(=O)Nc2cccc(Cl)c2)cc2ccccc21

solubility [1]: Insoluble
SMILES: COc1ccc(NC(=O)c2cc3ccccc3oc2=O)cc1OC

IC50 [2]: 2870 nM | inhibition at 0.5 h, 10 µM (MAO-A): 20.2%
SMILES: COc1ccc(NC(=O)C2=Cc3ccccc3OC2)cc1OC
Ratio IC50 (Homo sapiens): > 3.48

IC50 [5]: 11.7 µM | IC50 [2]: 26.4 nM
SMILES: O=C(Nc1cccc(Cl)c1)C1=Cc2ccccc2OC1
Ratio IC50 (Homo sapiens): 444 | Activity (SH-SY5Y [3]): Non-Toxic | Activity (Caco-2 [6]): 88.3%

inhibition at 0.5 h, 10 µM (MAO-A): 2.65% | inhibition at 10 µM [7]: 8.9%
SMILES: O=C(Nc1cccc(Cl)c1)c1cc2ccccc2[nH]c1=O

IC50 [2]: 1780 nM | inhibition at 0.5 h, 10 µM (MAO-A): 19.6%
SMILES: Cc1ccc(NC(=O)C2COc3ccccc3C2)cc1C (centres undefined)
Ratio IC50 (Homo sapiens): > 5.62

inhibition at 0.5 h, 10 µM (MAO-A): 11.8% | inhibition at 10 µM [7]: 14%
SMILES: COc1ccc(NC(=O)C2COc3ccccc3C2)cc1OC (centres undefined)

IC50 [5]: 4.13 µM | IC50 [2]: 3.16 nM | Activity [14]: Not Active
SMILES: O=C(Nc1ccc(Cl)c(Cl)c1)C1=Cc2ccccc2OC1
Ratio IC50 (Homo sapiens): 1300 | Activity (SH-SY5Y [3]): Non-Toxic | Activity (Caco-2 [4]): Non-Toxic | Activity (HUVEC [8]): 64.4% | Activity (HEK293 [9]): < 10% | Activity (MCF7 [10]): < 10% | IC50 (HUVEC [11]): 8.4 µM | IC50 (HEK293 [12]): Not Active | IC50 (MCF7 [13]): Not Active | inhibition at 2 h, 10 µM (hERG): < 10% | Activity (SH-SY5Y [15]): inactive | Activity (SH-SY5Y [16]): inactive
